Reference: ChEMBL document CHEMBL1671813, “Discovery of potent competitive antagonists and positive modulators of the P2X2 receptor” (J Med Chem, 2011)
Active and inactive are the calls of the source. No cut-off for these calls is given here.

Tests used:
P2Y purinoceptor 2 = P2Y purinoceptor 2 (Homo sapiens, UniProt P41231); assay: Antagonist activity against human P2Y2 receptor expressed in 1321N1 astrocytoma cells by calcium mobilization assay; format: functional, cell-based
Outline: (§1)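 Astrocytoma cell lines stably transfected with human P2Y2, human P2Y4 or rat P2Y6 receptor. Inhibition of receptor-mediated intracellular calcium mobilization was measured.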

P2Y purinoceptor 4 = P2Y purinoceptor 4 (Homo sapiens, UniProt P51582); assay: Antagonist activity against human P2Y4 receptor expressed in 1321N1 astrocytoma cells by calcium mobilization assay; format: functional, cell-based; outline: as §1
P2Y purinoceptor 12 = P2Y purinoceptor 12 (Homo sapiens, UniProt Q9H244); assay: Displacement of [3H]PSB0413 from human platelet P2Y12 receptor
[1] = target: P2Y purinoceptor 6 (Rattus norvegicus) (UniProt Q63371); assay: Antagonist activity against rat P2Y6 receptor expressed in 1321N1 astrocytoma cells by calcium mobilization assay
P2X purinoceptor 2 [2] = target: T1, P2X purinoceptor 2 (Rattus norvegicus, UniProt P49653); assay: Antagonist activity against rat P2X2 receptor expressed in Xenopus laevis oocyte assessed as inhibition of ATP-induced inward current by two-electrode voltage-clamp electrophysiology
T1 sequence (P49653 whole entry): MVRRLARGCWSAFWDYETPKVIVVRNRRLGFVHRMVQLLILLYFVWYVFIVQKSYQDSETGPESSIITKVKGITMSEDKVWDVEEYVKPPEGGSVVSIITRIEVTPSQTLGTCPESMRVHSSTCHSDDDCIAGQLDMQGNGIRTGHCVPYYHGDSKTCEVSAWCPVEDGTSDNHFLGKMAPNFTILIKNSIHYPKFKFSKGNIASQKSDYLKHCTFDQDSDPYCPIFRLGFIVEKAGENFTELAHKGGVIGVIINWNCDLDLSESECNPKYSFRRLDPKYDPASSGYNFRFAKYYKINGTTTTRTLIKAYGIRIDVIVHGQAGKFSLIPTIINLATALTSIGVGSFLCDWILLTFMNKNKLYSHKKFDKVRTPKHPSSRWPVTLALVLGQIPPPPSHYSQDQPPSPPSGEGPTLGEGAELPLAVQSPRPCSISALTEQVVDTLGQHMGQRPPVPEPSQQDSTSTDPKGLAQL

P2X purinoceptor 4 = target: T2, P2X purinoceptor 4 (Rattus norvegicus, UniProt P51577); assay: Antagonist activity against rat P2X4 receptor expressed in Xenopus laevis oocyte assessed as inhibition of ATP-induced inward current by two-electrode voltage-clamp electrophysiology
T2 sequence (P51577 whole entry): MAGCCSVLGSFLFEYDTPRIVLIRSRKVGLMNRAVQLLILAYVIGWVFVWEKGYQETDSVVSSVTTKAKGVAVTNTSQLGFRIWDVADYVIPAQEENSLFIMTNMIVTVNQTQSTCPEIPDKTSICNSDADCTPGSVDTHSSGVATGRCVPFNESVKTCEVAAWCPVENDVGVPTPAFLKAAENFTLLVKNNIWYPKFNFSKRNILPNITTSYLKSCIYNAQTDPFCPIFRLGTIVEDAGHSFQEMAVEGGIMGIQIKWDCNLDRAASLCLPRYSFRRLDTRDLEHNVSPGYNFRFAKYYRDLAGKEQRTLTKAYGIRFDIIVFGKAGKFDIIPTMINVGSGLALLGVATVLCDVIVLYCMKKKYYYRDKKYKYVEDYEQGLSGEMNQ

[3] = target: T3, P2X purinoceptor 2 (Rattus norvegicus) (UniProt P49653); assay: Antagonist activity against rat P2X2 receptor expressed in Xenopus laevis oocyte assessed as potentiation of ATP-induced inward current at 100 nM by two-electrode voltage-clamp electrophysiology
T3 sequence (whole entry): T1 sequence (P49653 whole entry)

[4] = target: T3, P2X purinoceptor 2 (Rattus norvegicus); assay: Antagonist activity against rat P2X2 receptor expressed in Xenopus laevis oocyte assessed as maximum current amplitude by two-electrode voltage-clamp electrophysiology; format: functional
Outline: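 Rat P2X2-expressing oocytes were voltage-clamped in Mg-ORi. Test compound at 100 nM was coapplied with 10 μM ATP. Current amplitude was expressed as a percentage of the current elicited by ATP alone (set at 100%).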

P2X purinoceptor 2 [5] = target: T1, P2X purinoceptor 2; assay: Positive modulator activity against rat P2X2 receptor expressed in Xenopus laevis oocyte assessed as maximum ATP-induced inward current by two-electrode voltage-clamp electrophysiology in presence of 10 uM ATP
P2X purinoceptor 2 [6] = target: T1, P2X purinoceptor 2; assay: Antagonist activity against rat P2X2 receptor expressed in Xenopus laevis oocyte assessed as inhibition of […] inward current by two-electrode voltage-clamp electrophysiology; format: functional
Outline: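 Rat P2X2 or P2X4 cRNA was injected into collagenase-defolliculated Xenopus oocytes, which were kept at 19°C in ORi. Two-electrode voltage clamp was run 2-3 days later with perfusion in calcium-free Mg-ORi. 10 μM ATP was applied until steady-state current, then coapplied with incrementally larger test concentrations, with ATP-alone washout between. Inhibition was taken from the stationary current ratio, and IC50 from a Hill fit to pooled data.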

P2X purinoceptor 1 = target: T4, P2X purinoceptor 1 (Rattus norvegicus, UniProt P47824); assay: Antagonist activity against rat P2X1 receptor expressed in Xenopus laevis oocyte assessed as inhibition of alpha, beta-meATP-induced inward current by two-electrode voltage-clamp electrophysiology; format: functional
T4 sequence (P47824 whole entry): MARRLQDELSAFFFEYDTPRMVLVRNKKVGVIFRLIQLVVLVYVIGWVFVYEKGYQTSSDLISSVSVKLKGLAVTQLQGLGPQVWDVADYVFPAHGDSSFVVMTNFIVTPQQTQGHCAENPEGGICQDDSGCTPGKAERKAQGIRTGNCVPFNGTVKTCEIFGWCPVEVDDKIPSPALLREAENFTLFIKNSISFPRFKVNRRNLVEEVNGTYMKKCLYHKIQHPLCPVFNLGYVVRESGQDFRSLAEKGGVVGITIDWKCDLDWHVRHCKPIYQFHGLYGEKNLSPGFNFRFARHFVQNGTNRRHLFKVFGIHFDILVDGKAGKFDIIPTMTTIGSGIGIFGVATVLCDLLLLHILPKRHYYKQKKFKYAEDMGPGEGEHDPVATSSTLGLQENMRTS

P2X purinoceptor 3 = target: T5, P2X purinoceptor 3 (Rattus norvegicus, UniProt P49654); assay: Antagonist activity against rat P2X3 receptor expressed in Xenopus laevis oocyte assessed as inhibition of alpha, beta-meATP-induced inward current by two-electrode voltage-clamp electrophysiology; format: functional
T5 sequence (P49654 whole entry): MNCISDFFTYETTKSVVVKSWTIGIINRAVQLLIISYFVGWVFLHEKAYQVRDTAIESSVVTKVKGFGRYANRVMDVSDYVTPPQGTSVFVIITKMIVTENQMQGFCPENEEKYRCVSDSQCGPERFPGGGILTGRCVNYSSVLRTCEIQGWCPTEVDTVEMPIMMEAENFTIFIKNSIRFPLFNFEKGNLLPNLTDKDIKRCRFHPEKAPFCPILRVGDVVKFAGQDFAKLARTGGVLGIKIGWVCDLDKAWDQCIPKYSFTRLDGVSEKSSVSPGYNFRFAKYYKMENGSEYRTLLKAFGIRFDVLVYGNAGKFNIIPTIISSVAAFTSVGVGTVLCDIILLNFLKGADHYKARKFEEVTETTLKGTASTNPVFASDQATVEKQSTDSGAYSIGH

P2X2/P2X3 receptor = target: T6, P2X2/P2X3 receptor (Rattus norvegicus, UniProt P49653+P49654); assay: Antagonist activity against rat P2X2/3 receptor expressed in Xenopus laevis oocyte assessed as inhibition of alpha, beta-meATP-induced inward current by two-electrode voltage-clamp electrophysiology; format: functional
T6 sequence (P49653 whole entry): T1 sequence (P49653 whole entry)
T6 sequence (P49654 whole entry): T5 sequence (P49654 whole entry)
Outline: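 Heteromer formed by injecting rP2X2 and rP2X3 cRNA at 1:2 (w/w). Agonist 1 μM α,β-meATP, applied repeatedly to keep homomeric P2X3 desensitized. Same steady-state coapplication protocol in Ca-free Mg-ORi. IC50 from a Hill fit to pooled data from 5-7 experiments.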

P2X purinoceptor 7 = target: T7, P2X purinoceptor 7 (Rattus norvegicus, UniProt Q64663); assay: Antagonist activity against rat P2X7 receptor expressed in Xenopus laevis oocyte assessed as inhibition of […] inward current by two-electrode voltage-clamp electrophysiology; format: functional
T7 sequence (Q64663 whole entry): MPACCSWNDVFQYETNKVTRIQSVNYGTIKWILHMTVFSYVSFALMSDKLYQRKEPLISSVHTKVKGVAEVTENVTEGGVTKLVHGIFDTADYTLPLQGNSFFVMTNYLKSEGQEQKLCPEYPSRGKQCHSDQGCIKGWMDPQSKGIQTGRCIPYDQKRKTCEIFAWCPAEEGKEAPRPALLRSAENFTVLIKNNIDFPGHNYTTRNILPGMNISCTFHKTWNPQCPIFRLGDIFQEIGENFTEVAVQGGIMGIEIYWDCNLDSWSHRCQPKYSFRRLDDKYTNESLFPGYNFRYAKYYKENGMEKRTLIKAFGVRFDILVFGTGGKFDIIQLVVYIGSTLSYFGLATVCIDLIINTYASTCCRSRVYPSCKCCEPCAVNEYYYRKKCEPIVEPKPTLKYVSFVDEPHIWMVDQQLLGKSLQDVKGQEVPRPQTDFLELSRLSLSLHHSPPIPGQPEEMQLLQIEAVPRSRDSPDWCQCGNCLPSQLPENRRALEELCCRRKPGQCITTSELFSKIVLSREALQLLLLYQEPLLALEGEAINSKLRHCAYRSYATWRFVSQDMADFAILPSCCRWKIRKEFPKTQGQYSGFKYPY

[7] = Selectivity ratio of IC50 for rat P2X2 receptor to IC50 for rat P2X3 receptor
[8] = Selectivity ratio of IC50 for rat P2X2 receptor to IC50 for rat P2X1 receptor
[9] = Selectivity ratio of IC50 for rat P2X2 receptor to IC50 for rat P2X2/3 receptor
[10] = Selectivity ratio of IC50 for rat P2X2 receptor to IC50 for rat P2X4 receptor
[11] = Selectivity ratio of IC50 for rat P2X2 receptor to IC50 for rat P2X7 receptor

P2Y purinoceptor 2, sequence (P41231 whole entry): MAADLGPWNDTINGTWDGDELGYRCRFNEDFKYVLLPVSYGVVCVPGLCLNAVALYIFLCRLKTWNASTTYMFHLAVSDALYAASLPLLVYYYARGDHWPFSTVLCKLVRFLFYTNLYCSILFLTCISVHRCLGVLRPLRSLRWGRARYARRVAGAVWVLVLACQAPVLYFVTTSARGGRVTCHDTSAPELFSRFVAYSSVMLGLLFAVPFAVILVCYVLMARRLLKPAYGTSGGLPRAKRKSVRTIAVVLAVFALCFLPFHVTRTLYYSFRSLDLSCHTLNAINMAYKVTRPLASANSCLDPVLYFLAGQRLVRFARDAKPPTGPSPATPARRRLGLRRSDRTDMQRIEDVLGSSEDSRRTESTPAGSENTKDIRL
P2Y purinoceptor 12, sequence (Q9H244 whole entry): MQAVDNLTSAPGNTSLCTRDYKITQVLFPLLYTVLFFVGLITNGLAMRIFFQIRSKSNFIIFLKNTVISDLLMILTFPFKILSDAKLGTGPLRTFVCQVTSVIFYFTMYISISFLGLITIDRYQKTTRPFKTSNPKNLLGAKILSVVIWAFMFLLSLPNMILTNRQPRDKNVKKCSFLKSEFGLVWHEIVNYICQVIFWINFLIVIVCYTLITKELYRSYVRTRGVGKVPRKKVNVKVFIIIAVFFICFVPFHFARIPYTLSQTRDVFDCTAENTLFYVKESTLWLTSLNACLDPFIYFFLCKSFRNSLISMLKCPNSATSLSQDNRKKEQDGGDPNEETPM
P2Y purinoceptor 4, sequence (P51582 whole entry): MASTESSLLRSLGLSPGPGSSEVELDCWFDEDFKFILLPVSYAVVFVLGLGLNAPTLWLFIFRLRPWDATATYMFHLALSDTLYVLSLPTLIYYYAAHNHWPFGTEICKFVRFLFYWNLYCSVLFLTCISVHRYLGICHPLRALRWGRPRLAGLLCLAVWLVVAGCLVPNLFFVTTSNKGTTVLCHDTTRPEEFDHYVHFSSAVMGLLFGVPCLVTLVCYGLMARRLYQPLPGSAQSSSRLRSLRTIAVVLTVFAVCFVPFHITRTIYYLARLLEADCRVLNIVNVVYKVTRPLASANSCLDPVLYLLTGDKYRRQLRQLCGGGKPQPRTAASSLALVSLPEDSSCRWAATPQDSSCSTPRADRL

SMILES | IC50 (P2Y purinoceptor 2) [µM] | IC50 (P2Y purinoceptor 4) [µM] | IC50 [1] [µM] | IC50 (P2X purinoceptor 2 [2]) [µM] | IC50 (P2X purinoceptor 4) [µM] | potentiation % [3] [%] | also measured
Cc1cccc(Nc2cc(S(=O)(=O)O)c(N)c3c2C(=O)c2ccccc2C3=O)c1 | 10 | > 10 | 3.92 | 0.8 | > 10 |  | Ki (P2Y purinoceptor 12): 10 µM
Cc1cc(C)cc(Nc2cc(S(=O)(=O)O)c(N)c3c2C(=O)c2ccccc2C3=O)c1 |  |  |  |  |  | 106 | 
Nc1c(S(=O)(=O)O)cc(Nc2cccc(Oc3ccccc3)c2)c2c1C(=O)c1ccccc1C2=O | 10 |  | 4.56 |  |  | 132 | Activity [4]: Active; EC50 (P2X purinoceptor 2 [5]): 0.489 µM
Nc1c(S(=O)(=O)O)cc(Nc2ccc(Nc3nc(Cl)nc(Cl)n3)cc2)c2c1C(=O)c1ccccc1C2=O | 12.1 | 10 | 10 | 0.117 | > 10 |  | 
Cc1cc(/N=N/c2ccc(S(=O)(=O)O)cc2S(=O)(=O)O)c(COP(=O)(O)O)c(C=O)c1O |  |  |  | 4 |  |  | IC50 (P2X purinoceptor 2 [6]): 39.8 µM
Nc1c(S(=O)(=O)O)cc(Nc2ccc(Nc3nc(Cl)nc(Nc4cccc(S(=O)(=O)O)c4)n3)c(S(=O)(=O)O)c2)c2c1C(=O)c1ccccc1C2=O [RB 2] |  |  | 4.34 | 4 |  |  | IC50 (P2X purinoceptor 2 [6]): 39.8 µM; Ki (P2Y purinoceptor 12): 0.68 µM
Nc1c(S(=O)(=O)O)cc(Nc2ccc(S(=O)(=O)O)c(Nc3nc(Cl)nc(Cl)n3)c2)c2c1C(=O)c1ccccc1C2=O | 10 | > 10 | > 10 | 0.079 | > 10 |  | IC50 (P2X purinoceptor 1): 0.422 µM; IC50 (P2X purinoceptor 3): 0.494 µM; IC50 (P2X2/P2X3 receptor): 1.04 µM; IC50 (P2X purinoceptor 7): > 10 µM; IC50 [7]: 0.0053 µM; IC50 [8]: 0.0062 µM; IC50 [9]: 0.0132 µM; IC50 [10]: > 0.12 µM; IC50 [11]: > 0.12 µM
COc1cccc(Nc2cc(S(=O)(=O)O)c(N)c3c2C(=O)c2ccccc2C3=O)c1 | 10 | 10 | > 10 | 0.623 | > 10 |  | Ki (P2Y purinoceptor 12): 10 µM
Nc1ncnc2c1ncn2[C@@H]1O[C@H](COP(=O)(O)OP(=O)(O)OP(=O)(O)O)[C@H]2OC3(O[C@H]21)C([N+](=O)[O-])=CC(=[N+]([O-])[O-])C=C3[N+](=O)[O-] (stereo not given in full) [TNP-ATP SODIUM] |  |  |  | 4 |  |  | IC50 (P2X purinoceptor 2 [6]): 39.8 µM
Nc1c(S(=O)(=O)O)cc(Nc2cccc(Cc3ccccc3)c2)c2c1C(=O)c1ccccc1C2=O | > 10 | > 10 | > 10 |  |  | 120 | 
Nc1c(S(=O)(=O)O)cc(Nc2ccc(Nc3ccccc3)c(S(=O)(=O)O)c2)c2c1C(=O)c1ccccc1C2=O |  |  |  |  |  | 110 | 
Nc1c(S(=O)(=O)O)cc(Nc2cc(Nc3nc(Cl)nc(Cl)n3)cc(C(=O)O)c2)c2c1C(=O)c1ccccc1C2=O | 3.27 | 1.45 | 2.55 | 0.293 | > 10 |  | 
